Bioassay records: PubChem, Broad Institute
GASC1 inh: inhibitors of human demethylase GASC-1 KDM4C. Q9H3R0. GST-KDM4C 2-372, H3K9me3 peptide, LANCE TR-FRET. inhibition, % at 12.5 µM. 96,000 tested, 0.15% active. AID 720574;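 active = mean replicate inhibition above about 25%, with at least 55% of replicates also reaching it, limit read from the data, passing the limit was not always enough; inconclusive = only one of those two conditions met; inactive = neither condition met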
Target sequence (Q9H3R0 2-372 limits assumed): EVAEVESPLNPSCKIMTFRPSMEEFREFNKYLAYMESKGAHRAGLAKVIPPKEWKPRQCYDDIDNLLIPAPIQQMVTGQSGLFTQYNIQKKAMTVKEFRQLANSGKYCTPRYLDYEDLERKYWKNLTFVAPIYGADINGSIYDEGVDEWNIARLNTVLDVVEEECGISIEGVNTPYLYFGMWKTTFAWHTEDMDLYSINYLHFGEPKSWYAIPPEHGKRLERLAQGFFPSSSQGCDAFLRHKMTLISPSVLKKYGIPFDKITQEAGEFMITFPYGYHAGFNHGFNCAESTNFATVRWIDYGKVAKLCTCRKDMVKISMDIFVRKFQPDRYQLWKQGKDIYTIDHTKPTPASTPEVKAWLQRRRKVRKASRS
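System: N-terminal GST-fused human GASC-1 (KDM4C) fragment, residues 2-372 / Amount: 10 nM GST-KDM4C in enzyme reaction / Also added: H3K9me3 peptide with Fe(II)/2OG / Times: 30 min demethylation and 1 h detection at room temperature / Signal: LANCE TR-FRET / Read-out basis: Fall in 671/618 emission ratio as inhibition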
IDH1 R132H inh: blocks human IDH1 R132H reductase activity | inhibition, % at 10 µM | 70,000 tested, 0.18% active | diaphorase/resazurin fluorescence, 60 min; in the data active = inhibition above about 34%; inconclusive = no clear call, values can overlap the other calls; inactive = below about 11%;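 note: 0% = DMSO and 100% = no enzyme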
T cruzi growth-1: T. cruzi proliferation inhibition; T. cruzi beta-gal in NIH3T3, GalScreen luminescence, 90 h; inhibition, % at 8.34 µM; 77,000 tested, 5.9% active; AID 624255;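 active = mean inhibition above about 93%, with at least 55% of replicates each passing it, limit read from the data, passing the limit was not always enough; inconclusive = only one of those two conditions holds; inactive = neither condition holds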
Pf Dd2 growth: P. falciparum Dd2 growth inhibition; SYBR Green, 72 h; hits give low values; activity change, % at 10 µM; 94,000 tested, 2.3% active; AID 1159554; in the data active = activity change below about -80%; inconclusive = no clear call, values can overlap the other calls
T cruzi growth-2: Trypanosoma cruzi proliferation inhibition. inhibition, % at 8.35 µM. T. cruzi beta-gal in NIH3T3, GalScreen luminescence, 90 h. shares compounds with T cruzi growth-1. AID 651739. 5,600 tested, 72% active;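 active = mean replicate inhibition above about 95% and at least 55% of replicates individually reaching it, limit read from the data; inconclusive = only one of the two criteria is met; inactive = neither criterion is met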
T cruzi growth-3: Trypanosoma cruzi proliferation inhibition. T. cruzi beta-gal in NIH3T3, GalScreen luminescence, 90 h. inhibition, % at 2.09 µM. 5,600 tested, 21% active. AID 651740. shares compounds with T cruzi growth-1;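 active = mean inhibition above about 95%, with at least 55% of replicates also reaching it, limit read from the data; inconclusive = meets just one of the two conditions; inactive = meets neither condition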;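 note: plate controls were neutral control median for no effect and positive control median for full effect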
NIH3T3 tox: kills mouse NIH/3T3 fibroblasts; AID 651742; cytotoxicity (signal decrease), % at 8.35 µM; NIH/3T3 viability, CellTiter-Glo ATP luminescence, 90 h; shares compounds with T cruzi growth-1; 5,600 tested, 14% active;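 active = mean signal decrease across replicates above about 35% based on untreated-well scatter, with enough replicates individually passing, limit read from the data; inconclusive = no rule stated though some were filed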;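 note: 0% = median of neutral control wells and 100% = median of positive control wells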
NIH3T3 tox 2: NIH/3T3 (mouse) viability loss; 5,600 tested, 56% active; AID 651744; shares compounds with T cruzi growth-1; inhibition, % at 24.9 µM; NIH/3T3 viability, CellTiter-Glo ATP luminescence, 90 h;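 active = mean loss of cell viability signal at or above a set limit, and enough replicates individually reaching it; inconclusive = meets only the mean limit or only the replicate share; inactive = meets neither condition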;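 note: 0% = median of neutral control wells and 100% = median of positive control wells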
Active calls of the source: *; ? = inconclusive; · = no result given. The list is not random: actives were taken first. Their share in the collection is about 5.9%.

SMILES	GASC1 inh	IDH1 R132H inh	T cruzi growth-1	Pf Dd2 growth	T cruzi growth-2	T cruzi growth-3	NIH3T3 tox	NIH3T3 tox 2
Cc1ccc(S(=O)(=O)N(C)C[C@@H]2Oc3ncc(/C=C/c4ccccc4)cc3C(=O)N([C@H](C)CO)C[C@@H]2C)cc1	2	-1	120*	-70	102*	92	25	54*
CO[C@H]1CN(C)C(=O)c2ccc(NC(=O)C3CCCCC3)cc2OC[C@@H](C)N(C(=O)c2ccccc2)C[C@@H]1C	-1	0	-13	-9	·	·	·	·
CO[C@H]1CN(C)C(=O)c2cc(NC(=O)NC(C)C)ccc2OC[C@H](C)N(Cc2ccccn2)C[C@H]1C	1	0	106*	8	73	5	12	14
C[C@@H]1CN([C@@H](C)CO)C(=O)c2cc(NC(=O)C3CC3)ccc2O[C@H]1CN(C)C(=O)Nc1cccc2ccccc12	0	0	-26	4	·	·	·	·
Cc1ccc(S(=O)(=O)N(C)C[C@@H]2Oc3ncc(C#Cc4ccc(F)cc4)cc3C(=O)N([C@H](C)CO)C[C@@H]2C)cc1	-3	0	-9	-47	·	·	·	·
C[C@H](CO)N1C[C@H](C)[C@H](CN(C)Cc2cccc(C(F)(F)F)c2)Oc2ncc(-c3cccc(C(F)(F)F)c3)cc2C1=O	-2	0	·	-7	·	·	·	·
COc1cccc(NC(=O)N(C)C[C@@H]2Oc3cc(C#Cc4ccncc4)ccc3S(=O)(=O)N([C@H](C)CO)C[C@@H]2C)c1	-2	-10	68	?	·	·	·	·
CN1c2ccc(-c3ccccc3)cc2[C@H]2[C@H](CCN2C(=O)Cc2cccnc2)[C@@H]1CO	2	·	107*	9	111*	97*	-24	-13
COc1ccc(NC(=O)N2CCCCN3[C@H](CO)[C@@H](c4ccc(C5=CCCCC5)cc4)[C@H]3C2)cc1	3	·	117*	-35	105*	90	29	105*
C[C@@H]1CN([C@H](C)CO)C(=O)c2cccc(NC(=O)CCCCCC(=O)Nc3ccccc3N)c2O[C@@H]1CN(C)S(C)(=O)=O	-1	·	·	21	·	·	·	·
Cc1noc(C)c1NC(=O)N(C)C[C@H]1Oc2ccc(NC(=O)Cc3cn(C)c4ccccc34)cc2CC(=O)N([C@H](C)CO)C[C@H]1C	3	-18	-52	4	·	·	·	·
COC(=O)[C@@H]1[C@@H](CO)[C@@H]2Cn3c(ccc(-c4ccc(F)cc4)c3=O)[C@@H]2N1C(=O)C1CCC1	0	·	114*	·	-16	-14	-5	6
C[C@H](CO)N1C[C@H](C)[C@@H](CN(C)C(=O)Nc2ccc(C(F)(F)F)cc2)Oc2cc(-c3ccncc3)ccc2S1(=O)=O	0	6	103*	-47	110*	87	13	48*
Cc1ccc(-c2ccc3c(c2)O[C@@H](CN(C)Cc2ccc(F)cc2)[C@@H](C)CN([C@@H](C)CO)S3(=O)=O)cc1	0	0	91	-31	·	·	·	·
C[C@H]1CN([C@@H](C)CO)C(=O)c2cccc(NC(=O)c3ccc(-c4nccs4)cc3)c2O[C@H]1CN(C)Cc1ccc(C(=O)Nc2ccccc2N)cc1	-1	·	98*	-91*	102*	101*	22	56*
C[C@@H]1CN([C@@H](C)CO)C(=O)Cc2cc(NC(=O)Cc3ccccc3)ccc2O[C@H]1CN(C)C(=O)Nc1cccc2ccccc12	-1	0	15	-25	·	·	·	·
C[C@H](CO)N1C[C@H](C)[C@@H](CN(C)Cc2ccc(C(F)(F)F)cc2)OCCCC[C@H](C)Oc2ccc(NC(=O)Nc3ccc(C(F)(F)F)cc3)cc2C1=O	12	·	32	38	·	·	·	·
C[C@H]1CN([C@@H](C)CO)S(=O)(=O)c2ccc(C3=CCCCC3)cc2O[C@@H]1CN(C)C(=O)Nc1ccc2c(c1)OCO2	-2	-1	·	-2	·	·	·	·
C[C@H]1CCCCO[C@H](CN(C)S(=O)(=O)c2cccs2)[C@@H](C)CN([C@@H](C)CO)C(=O)c2cc(NC(=O)Nc3ccc(F)cc3)ccc2O1	-1	·	97*	-73	104*	39	24	6
COc1ccc(/C=C2\C(=O)N(c3ccc(Cl)cc3)C(c3ccc(F)cc3)S2(=O)=O)c(OC)c1 (centres undefined)	·	-2	·	·	·	·	·	·
CS(=O)(=O)N1[C@@H](C#N)[C@H](c2ccc(C#CC3CC3)cc2)[C@@H]1CO	-5	·	66	-28	·	·	·	·
O=C(Nc1ccccc1)N1CCCCN2[C@H](CO)[C@H](c3ccc(-c4ccccc4)cc3)[C@H]2C1	-1	·	103*	-35	101*	64	56*	104*
COc1ccc2c3c([nH]c2c1)[C@@H](CO)N(C(=O)C1CCCC1)CC31CCN(Cc2cccc(F)c2)CC1	-2	·	·	-58	·	·	·	·
C[C@@H]1CN([C@@H](C)CO)S(=O)(=O)c2ccc(C#CC3CCCCC3)cc2O[C@H]1CN(C)C(=O)Cc1ccncc1	0	66*	?	-70	103*	78	17	103*
C[C@H]1CN([C@@H](C)CO)C(=O)Cc2cc(NS(=O)(=O)c3cn(C)cn3)ccc2O[C@H]1CN(C)Cc1ccc(Oc2ccccc2)cc1	0	-4	0	1	·	·	·	·
SMILES	GASC1 inh	IDH1 R132H inh	T cruzi growth-1	Pf Dd2 growth	T cruzi growth-2	T cruzi growth-3	NIH3T3 tox	NIH3T3 tox 2
C[C@@H]1CN([C@@H](C)CO)S(=O)(=O)c2ccc(-c3ccncc3)cc2O[C@@H]1CN(C)C(=O)CC1CC1	2	7	85	3	·	·	·	·
C[C@H]1CCCCO[C@@H](CN(C)S(=O)(=O)c2ccc(Cl)cc2)[C@@H](C)CN([C@@H](C)CO)C(=O)c2cc(NC(=O)CCC(F)(F)F)ccc2O1	0	·	117*	-83*	110*	73	-20	16
C[C@H]1CN([C@@H](C)CO)S(=O)(=O)c2ccc(/C=C/c3ccccc3)cc2O[C@@H]1CN(C)Cc1cncnc1	1	0	122*	-68	100*	104*	69*	97*
C[C@@H]1CCCCO[C@H](CN(C)Cc2ccc(Cl)c(Cl)c2)[C@H](C)CN([C@@H](C)CO)C(=O)c2cc(NC(=O)c3ccccc3)ccc2O1	0	·	89	-66	·	·	·	·
C[C@@H]1CCCCO[C@H](CN(C)C(=O)Nc2cccc3ccccc23)[C@H](C)CN([C@@H](C)CO)C(=O)c2cc(NC(=O)Cc3ccccc3)ccc2O1	-3	3	107*	-75	103*	57	0	-7
COc1ccc(CN(C)C[C@@H]2OCCCC[C@H](C)Oc3ccc(NC(=O)Nc4ccc(OC)cc4)cc3C(=O)N([C@@H](C)CO)C[C@@H]2C)cc1	0	2	100*	-81*	107*	-7	11	63*
Cc1cccc(-c2ccc([C@H]3[C@@H](CO)N4CCCCN(C(=O)NC(C)C)C[C@H]34)cc2)c1	-2	·	109*	-7	108*	84	-15	105*
